The source made the active and inactive calls. The calls are words filed in the database; no cut-off is given here.
Assays:
[1] = tested on: AGS; experiment: Potentiation of TRAIL-induced cytotoxicity against human AGS cells assessed as reduction in cell viability at 20 to 80 uM measured after 24 hrs by FMCA method; assay type: functional, cell-based
How it was run: (§1)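 FMCA viability assay in TRAIL-resistant AGS cells or HEK293 cells (HEK293 in DMEM, 10% FBS, 1% penicillin-streptomycin). Cells are seeded at 6 × 10^3 per well, left 24 h at 37 °C in 5% CO2, then exposed to test sample at several doses with or without TRAIL (100 ng/mL) for 24 h. Cells are PBS-washed and given […] (10 μg/mL) in PBS for 1 h at 37 °C. Fluorescence is read at ex 485/em 538 nm. Means ± SD, n = 4; luteolin is the positive control and DMSO the negative control.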

[2] = tested on: AGS; experiment: Potentiation of TRAIL-induced cytotoxicity against human AGS cells assessed as reduction in cell viability at 10 to 40 uM measured after 24 hrs by FMCA method; assay type: functional, cell-based; how it was run: as §1
[3] = tested on: AGS; experiment: Potentiation of TRAIL-induced cytotoxicity against human AGS cells assessed as reduction in cell viability at 10 to 30 uM measured after 24 hrs by FMCA method; assay type: functional, cell-based; how it was run: as §1
[4] = tested on: AGS; experiment: Potentiation of TRAIL-induced cytotoxicity against human AGS cells assessed as reduction in cell viability at 10 to 50 uM measured after 24 hrs by FMCA method; assay type: functional, cell-based; how it was run: as §1
[5] = Upregulation of cleaved caspase3 expression in human AGS cells at 8 to 24 uM measured after 24 hrs by Western blot analysis; assay type: functional, cell-based
How it was run: (§2)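 Western blot in AGS cells. Cells are seeded for 24 h and treated with compound at the indicated concentrations for 24 h. Lysis is in Tris·HCl (20 mM, pH 7.4), NaCl 150 mM, 0.5% Triton X-100, 0.5% deoxycholate, EDTA 10 mM, orthovanadate 1 mM, NaF 0.1 mM and protease inhibitors. Proteins are run on 12.5% SDS-PAGE and transferred to PVDF, blocked in 5% milk/TBST, probed with primary and then HRP secondary antibodies, and detected by ECL. β-Actin is the internal control.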

[6] = tested on: AGS; experiment: Induction of apoptosis in human AGS cells assessed as cleaved caspase9 level at 16 uM measured after 24 hrs by Western blot analysis relative to control; assay type: functional
How it was run: (§3)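 Western blot in AGS cells for cleaved caspases-3, -8 and -9. Cells are seeded for 24 h, then given compound at 16 μM, TRAIL (100 ng/mL), or both together for 24 h. Lysates are made in the Tris/Triton/deoxycholate lysis buffer with protease inhibitors and run on 12.5% SDS-PAGE. Proteins are transferred to PVDF, immunodetected with HRP secondary antibodies and read by ECL chemiluminescence.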

[7] = Upregulation of DR4 protein expression in human AGS cells measured after 24 hrs by Western blot analysis; assay type: functional, cell-based; how it was run: as §2
[8] = Upregulation of Bax protein expression in human AGS cells at 8 to 24 uM measured after 24 hrs by Western blot analysis; assay type: functional, cell-based; how it was run: as §2
[9] = Upregulation of Fas protein expression in human AGS cells measured after 24 hrs by Western blot analysis; assay type: functional, cell-based; how it was run: as §2
[10] = Upregulation of CHOP expression in human AGS cells measured after 24 hrs by Western blot analysis; assay type: functional, cell-based; how it was run: as §2
[11] = Upregulation of cleaved caspase9 expression in human AGS cells at 8 to 24 uM measured after 24 hrs by Western blot analysis; assay type: functional, cell-based; how it was run: as §2
[12] = tested on: AGS; experiment: Induction of apoptosis in human AGS cells assessed as cleaved caspase8 level at 16 uM measured after 24 hrs by Western blot analysis relative to control; assay type: functional; how it was run: as §3
[13] = Downregulation of Bcl2 protein expression in human AGS cells measured after 24 hrs by Western blot analysis; assay type: functional, cell-based; how it was run: as §2
[14] = Downregulation of GSK-3beta protein expression in human AGS cells measured after 24 hrs by Western blot analysis; assay type: functional, cell-based; how it was run: as §2
[15] = tested on: AGS; experiment: Potentiation of TRAIL-induced apoptosis in human AGS cells assessed as increase in cleaved caspase8 level at 16 uM measured after 24 hrs by Western blot analysis; assay type: functional; how it was run: as §3
[16] = tested on: AGS; experiment: Potentiation of TRAIL-induced cytotoxicity in human AGS cells assessed as reduction in cell viability at 5 to 25 uM measured after 24 hrs by FMCA method; assay type: functional, cell-based; how it was run: as §1
[17] = Cytotoxicity against HEK293 cells assessed as reduction in cell viability up to 30 uM measured after 24 hrs in presence of TRIAL by FMCA method; assay type: toxicity, cell-based; settings: human, hek293, 24 h; how it was run: as §1
[18] = tested on: AGS; experiment: Induction of apoptosis in human AGS cells assessed as cleaved caspase3 level at 16 uM measured after 24 hrs by Western blot analysis relative to control; assay type: functional; how it was run: as §3
[19] = Upregulation of p53 protein expression in human AGS cells measured after 24 hrs by Western blot analysis; assay type: functional, cell-based; how it was run: as §2
[20] = Downregulation of c-FLIP expression in human AGS cells at 8 to 24 uM measured after 24 hrs by Western blot analysis; assay type: functional, cell-based; how it was run: as §2
[21] = Upregulation of cleaved caspase-8 expression in human AGS cells at 8 to 24 uM measured after 24 hrs by Western blot analysis; assay type: functional, cell-based; how it was run: as §2
[22] = tested on: AGS; experiment: Potentiation of TRAIL-induced apoptosis in human AGS cells assessed as increase in cleaved caspase9 level at 16 uM measured after 24 hrs by Western blot analysis; assay type: functional; how it was run: as §3
[23] = tested on: AGS; experiment: Potentiation of TRAIL-induced apoptosis in human AGS cells assessed as increase in cleaved caspase3 level at 16 uM measured after 24 hrs by Western blot analysis; assay type: functional; how it was run: as §3
[24] = Upregulation of DR5 protein expression in human AGS cells measured after 24 hrs by Western blot analysis; assay type: functional, cell-based; how it was run: as §2
[25] = tested on: AGS; experiment: Potentiation of TRAIL-induced cytotoxicity against human AGS cells assessed as reduction in cell viability at 40 to 120 uM measured after 24 hrs by FMCA method; assay type: functional, cell-based; how it was run: as §1
[26] = tested on: AGS; experiment: Potentiation of TRAIL-induced cytotoxicity against human AGS cells assessed as reduction in cell viability at 20 to 60 uM measured after 24 hrs by FMCA method; assay type: functional, cell-based; how it was run: as §1
[27] = tested on: AGS; experiment: Potentiation of TRAIL-induced cytotoxicity against human AGS cells assessed as reduction in cell viability at 5 to 30 uM measured after 24 hrs by FMCA method; assay type: functional, cell-based; how it was run: as §1

## CC1=C[C@@H](O)[C@H](C(C)C)CC1=O
[1]
  Activity: Active

## C=C[C@@]1(C)CCC2=C(C[C@@H](O)[C@H]3C(C)(C)CC[C@H](O)[C@]23C)C1=O
[1]
  Activity: Active

## C=C[C@]1(C)C=C2C[C@@H](OC(C)=O)[C@H]3C(C)(C)CCC(=O)[C@]3(C)[C@@]2(O)CC1
[2]
  Activity: Active

## C=C[C@@]1(C)CCC2=C([C@H]1OC)[C@H](OC)[C@@H](O)[C@H]1C(C)(C)CCC[C@]21C
[2]
  Activity: Active

## C=C[C@@]1(C)CCC2=C([C@H](OC)[C@@H](O)[C@H]3C(C)(C)CCC[C@]23C)[C@@H]1OC
[3]
  Activity: Active

## C=C[C@@]1(C)C=C2CC[C@H]3C(C)(C)CC[C@H](O)[C@]3(C)[C@H]2[C@H](O)C1
[3]
  Activity: Active

## C=C[C@]1(C)C=C2[C@@H](O)C[C@H]3C(C)(C)CCC[C@]3(C)[C@@]2(O)[C@H](O)C1
[3]
  Activity: Active

## C=C[C@]1(C)C=C2C[C@@H](O)[C@H]3C(C)(C)[C@H](O)C[C@H](O)[C@]3(C)[C@H]2CC1
[4]
  Activity: Active

## C=C[C@]1(C)C=C2C[C@@H](OC(C)=O)[C@H]3C(C)(C)CC[C@H](O)[C@]3(C)[C@@]2(O)CC1
[5]
  Activity: Active
[6]
  Activity: 15%
[7]
  Activity: Dose-dependent effect
[8]
  Activity: Active
[9]
  Activity: Dose-dependent effect
[10]
  Activity: Dose-dependent effect
[11]
  Activity: Active
[12]
  Activity: 0%
[13]
  Activity: Dose-dependent effect
[14]
  Activity: Dose-dependent effect
[15]
  Activity: 65%
[16]
  Activity: Active
[17]
  Activity: Non-Toxic
[18]
  Activity: 0%
[19]
  Activity: Dose-dependent effect
[20]
  Activity: Active
[21]
  Activity: Active
[22]
  Activity: 75%
[23]
  Activity: 68%
[24]
  Activity: Dose-dependent effect

## C=C[C@]1(C)C=C2CC[C@H]3C(C)(C)C[C@H](O)[C@H](O)[C@]3(C)[C@H]2CC1
[3]
  Activity: Active

## C=C[C@]1(C)C=C2C[C@@H](O)[C@H]3C(C)(C)CC[C@H](O)[C@]3(C)[C@@]2(O)CC1
[25]
  Activity: Active

## C=C[C@]1(C)C=C2C[C@@H](O)[C@H]3C(C)(C)CCC(=O)[C@]3(C)[C@@]2(O)CC1
[2]
  Activity: Active

## C=C[C@]1(C)C=C2[C@H](O)C[C@H]3C(C)(C)CC[C@H](O)[C@]3(C)[C@@]2(O)CC1
[26]
  Activity: Active

## C=C[C@@]1(C)CCC2=C([C@H](O)[C@@H](O)[C@H]3C(C)(C)CCC[C@]23C)[C@@H]1OC
[26]
  Activity: Active

## C=C[C@]1(C)C=C2[C@H](O)[C@@H](OC(C)=O)[C@H]3C(C)(C)CCC[C@]3(C)[C@@]2(O)CC1
[3]
  Activity: Active

## C=C[C@]1(C)C=C2CC[C@H]3C(C)(C)CC[C@H](O)[C@]3(C)[C@@]2(O)CC1
[27]
  Activity: Active

## C=C[C@@]1(C)CCC2=C(C[C@@H](O)[C@H]3C(C)(C)CCC[C@]23C)[C@H]1O
[4]
  Activity: Active

## C=C[C@]1(C)C=C2[C@H](O)[C@@H](OC(C)=O)[C@H]3C(C)(C)CC[C@H](O)[C@]3(C)[C@@]2(O)CC1
[3]
  Activity: Active

Source: ChEMBL document CHEMBL3867441, “Boesenberols, Pimarane Diterpenes with TRAIL-Resistance-Overcoming Activity from Boesenbergia pandurata” (J Nat Prod, 2016)
